Laboratory results as given in ChEMBL document CHEMBL1131478 (J Med Chem, 1998).

Assays:
Matrilysin = target: T1, Matrilysin (Homo sapiens, UniProt P09237); assay: Inhibitory activity against Matrix metalloprotease-7
T1 sequence (P09237 whole entry): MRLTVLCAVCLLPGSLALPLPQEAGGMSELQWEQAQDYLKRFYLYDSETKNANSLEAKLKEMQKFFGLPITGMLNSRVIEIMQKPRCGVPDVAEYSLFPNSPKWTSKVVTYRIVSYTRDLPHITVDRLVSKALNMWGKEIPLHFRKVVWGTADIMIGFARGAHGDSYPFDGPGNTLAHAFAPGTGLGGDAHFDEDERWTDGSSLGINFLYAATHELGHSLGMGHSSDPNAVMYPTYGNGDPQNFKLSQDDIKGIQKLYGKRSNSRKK

Neprilysin = target: T2, Neprilysin (Rattus norvegicus, UniProt P07861); assay: Inhibitory activity against neutral endopeptidase (NEP)
T2 sequence (P07861 whole entry): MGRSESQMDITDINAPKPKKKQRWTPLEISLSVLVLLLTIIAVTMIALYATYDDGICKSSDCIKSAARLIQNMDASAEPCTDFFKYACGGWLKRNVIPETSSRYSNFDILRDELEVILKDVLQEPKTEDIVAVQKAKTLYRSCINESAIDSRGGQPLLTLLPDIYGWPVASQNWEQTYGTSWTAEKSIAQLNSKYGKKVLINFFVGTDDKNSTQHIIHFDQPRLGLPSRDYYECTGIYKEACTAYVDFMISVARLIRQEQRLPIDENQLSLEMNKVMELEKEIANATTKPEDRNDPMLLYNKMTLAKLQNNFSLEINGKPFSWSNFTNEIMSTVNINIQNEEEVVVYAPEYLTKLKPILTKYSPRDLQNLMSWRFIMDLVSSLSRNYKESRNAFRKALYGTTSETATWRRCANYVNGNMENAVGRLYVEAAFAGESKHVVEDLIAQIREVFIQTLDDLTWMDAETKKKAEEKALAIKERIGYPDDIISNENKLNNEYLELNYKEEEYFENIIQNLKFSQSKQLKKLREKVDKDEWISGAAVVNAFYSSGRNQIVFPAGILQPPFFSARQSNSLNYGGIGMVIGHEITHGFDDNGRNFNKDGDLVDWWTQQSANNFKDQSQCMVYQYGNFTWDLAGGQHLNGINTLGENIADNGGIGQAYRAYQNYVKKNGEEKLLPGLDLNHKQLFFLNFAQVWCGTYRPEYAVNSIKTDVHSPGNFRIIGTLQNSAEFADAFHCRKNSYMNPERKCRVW

Stromelysin-1 = Stromelysin-1 (Homo sapiens, UniProt P08254); assay: Inhibitory activity against Matrix metalloprotease-3
Outline: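 Enzyme and DMSO inhibitor were preincubated 30 min at room temperature in 50 mM Tris-Cl/10 mM CaCl2/0.2 M NaCl/0.02% NaN3/0.05% Brij-35, pH 7.5. Substrate MOAc-Arg-Pro-Lys-Pro-Val-Glu-Nva-Trp-Arg-Lys(Dnp)NH2 (added as 25 μM solution) then reacted 90 min.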

[1] = target: T3, Endothelin-converting enzyme 1 (Homo sapiens, UniProt P42892); assay: Inhibitory activity against endothelin converting enzyme (ECE)
T3 sequence (P42892 whole entry): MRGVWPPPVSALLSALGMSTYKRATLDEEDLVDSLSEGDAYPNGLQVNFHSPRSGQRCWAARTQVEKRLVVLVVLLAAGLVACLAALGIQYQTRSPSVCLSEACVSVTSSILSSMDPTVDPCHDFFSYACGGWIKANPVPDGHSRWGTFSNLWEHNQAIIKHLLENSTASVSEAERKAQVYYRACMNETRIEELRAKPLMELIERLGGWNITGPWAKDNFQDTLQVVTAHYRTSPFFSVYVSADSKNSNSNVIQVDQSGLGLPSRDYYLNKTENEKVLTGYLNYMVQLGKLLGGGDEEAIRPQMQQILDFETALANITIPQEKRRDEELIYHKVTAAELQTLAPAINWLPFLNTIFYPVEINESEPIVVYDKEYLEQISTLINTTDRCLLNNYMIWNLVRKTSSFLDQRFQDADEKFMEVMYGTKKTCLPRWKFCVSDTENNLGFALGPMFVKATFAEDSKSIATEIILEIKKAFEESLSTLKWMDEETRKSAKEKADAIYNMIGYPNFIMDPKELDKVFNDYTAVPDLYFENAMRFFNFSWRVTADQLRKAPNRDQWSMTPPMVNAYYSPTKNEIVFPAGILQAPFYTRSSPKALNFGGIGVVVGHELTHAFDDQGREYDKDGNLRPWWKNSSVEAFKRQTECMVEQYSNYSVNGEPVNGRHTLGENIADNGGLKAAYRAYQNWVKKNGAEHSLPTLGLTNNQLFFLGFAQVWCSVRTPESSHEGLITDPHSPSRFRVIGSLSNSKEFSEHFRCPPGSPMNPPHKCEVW

Interstitial collagenase = target: T4, Interstitial collagenase (Homo sapiens, UniProt P03956); assay: Inhibitory activity against Matrix metalloprotease-1
T4 sequence (P03956 whole entry): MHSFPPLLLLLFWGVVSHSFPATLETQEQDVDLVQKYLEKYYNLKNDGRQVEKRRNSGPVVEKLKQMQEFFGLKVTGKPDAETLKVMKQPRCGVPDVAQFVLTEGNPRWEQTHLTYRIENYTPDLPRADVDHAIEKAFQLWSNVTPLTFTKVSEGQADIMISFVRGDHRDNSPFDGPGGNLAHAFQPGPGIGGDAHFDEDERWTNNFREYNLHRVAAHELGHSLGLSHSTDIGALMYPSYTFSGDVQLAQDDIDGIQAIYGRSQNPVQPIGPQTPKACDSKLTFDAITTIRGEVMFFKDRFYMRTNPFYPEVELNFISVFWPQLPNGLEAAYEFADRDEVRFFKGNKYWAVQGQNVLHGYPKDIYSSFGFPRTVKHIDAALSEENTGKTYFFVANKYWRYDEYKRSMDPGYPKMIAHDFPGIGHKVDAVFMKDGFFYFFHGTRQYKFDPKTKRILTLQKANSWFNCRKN
Outline: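 Commercial enzyme diluted in Tris/CaCl2/NaCl/Brij-35 buffer. Enzyme (about 0.2 unit/mL) and DMSO inhibitor were preincubated 30 min at room temperature with ABD-F (added as 2 mM) in 25 mM HEPES-NaOH/5 mM CaCl2, pH 7.0. Thiopeptide substrate Ac-Pro-Leu-Gly-SCH(CH2CH(CH3)2)CO-Leu-Gly-OEt (1.25 mM stock) was then added for 3 h at 37 °C. Reaction quenched with 3% acetic acid. Fluorescence read at ex 360/em 530 nm.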

[2] = target: Angiotensin-converting enzyme (Homo sapiens, UniProt P12821); assay: Inhibitory activity against Angiotensin I converting enzyme
[3] = Maximum plasma concentration (Cmax) after p.o. administration of 200 mg/kg in mice; assay type: ADME, organism-based; parameters: dose 200 mg/kg, route oral; conditions: mouse, po
Outline: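 Single 200 mg/kg oral dose in mice, given in 0.5% methyl cellulose. Blood drawn at various time points. Plasma drug extracted with CH3CN and quantified by reverse-phase C18 HPLC using a CH3CN gradient with 0.1% TFA. Peak plasma level taken as Cmax.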

[4] = target: Matrix metalloproteinase-9 (Homo sapiens, UniProt P14780); assay: Inhibitory activity against human gelatinase B (Matrix metalloprotease-9)
[5] = target: 72 kDa type IV collagenase (Homo sapiens, UniProt P08253); assay: Inhibitory activity against human gelatinase A (matrix metalloprotease-2 MMP2)
[6] = target: T3, Endothelin-converting enzyme 1; assay: Inhibitory activity against Endothelin-converting enzyme (ECE)

Matrix metalloproteinase-9, sequence (P14780 whole entry): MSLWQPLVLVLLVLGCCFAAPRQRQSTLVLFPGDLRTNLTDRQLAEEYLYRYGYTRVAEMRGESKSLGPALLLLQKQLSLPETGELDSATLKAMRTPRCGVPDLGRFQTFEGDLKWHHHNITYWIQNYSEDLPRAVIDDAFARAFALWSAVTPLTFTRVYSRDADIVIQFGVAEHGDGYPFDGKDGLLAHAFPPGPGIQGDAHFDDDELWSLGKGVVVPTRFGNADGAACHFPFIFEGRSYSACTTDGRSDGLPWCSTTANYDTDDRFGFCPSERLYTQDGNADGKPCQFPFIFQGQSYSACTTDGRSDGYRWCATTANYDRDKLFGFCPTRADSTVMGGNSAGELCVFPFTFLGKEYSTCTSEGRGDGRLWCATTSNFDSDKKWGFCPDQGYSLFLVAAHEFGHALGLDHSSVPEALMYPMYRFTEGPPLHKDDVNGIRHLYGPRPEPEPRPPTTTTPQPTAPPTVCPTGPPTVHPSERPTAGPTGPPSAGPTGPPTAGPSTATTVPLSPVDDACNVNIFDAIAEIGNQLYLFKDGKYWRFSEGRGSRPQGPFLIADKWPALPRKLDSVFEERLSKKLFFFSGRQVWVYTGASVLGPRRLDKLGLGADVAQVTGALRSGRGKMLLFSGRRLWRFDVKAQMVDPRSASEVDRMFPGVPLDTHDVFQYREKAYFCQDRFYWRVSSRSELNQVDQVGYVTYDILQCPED
72 kDa type IV collagenase, sequence (P08253 whole entry): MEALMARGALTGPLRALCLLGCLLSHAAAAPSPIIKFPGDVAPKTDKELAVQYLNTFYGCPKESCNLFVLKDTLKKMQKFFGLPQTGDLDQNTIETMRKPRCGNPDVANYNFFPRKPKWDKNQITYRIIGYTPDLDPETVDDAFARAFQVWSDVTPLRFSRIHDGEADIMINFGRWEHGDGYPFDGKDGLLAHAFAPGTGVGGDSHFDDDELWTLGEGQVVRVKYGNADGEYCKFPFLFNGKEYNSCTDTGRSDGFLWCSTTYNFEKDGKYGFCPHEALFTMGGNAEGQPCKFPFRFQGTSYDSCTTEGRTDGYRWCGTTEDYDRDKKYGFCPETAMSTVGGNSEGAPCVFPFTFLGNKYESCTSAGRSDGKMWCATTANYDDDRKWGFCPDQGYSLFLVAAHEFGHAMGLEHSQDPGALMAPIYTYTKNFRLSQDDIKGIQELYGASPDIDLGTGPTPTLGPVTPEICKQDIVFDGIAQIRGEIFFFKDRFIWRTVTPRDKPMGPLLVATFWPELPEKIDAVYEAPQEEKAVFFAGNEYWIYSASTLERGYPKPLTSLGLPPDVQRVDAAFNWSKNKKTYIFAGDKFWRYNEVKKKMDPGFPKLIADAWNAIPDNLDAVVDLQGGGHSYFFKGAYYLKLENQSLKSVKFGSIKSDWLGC
Angiotensin-converting enzyme, sequence (P12821 whole entry): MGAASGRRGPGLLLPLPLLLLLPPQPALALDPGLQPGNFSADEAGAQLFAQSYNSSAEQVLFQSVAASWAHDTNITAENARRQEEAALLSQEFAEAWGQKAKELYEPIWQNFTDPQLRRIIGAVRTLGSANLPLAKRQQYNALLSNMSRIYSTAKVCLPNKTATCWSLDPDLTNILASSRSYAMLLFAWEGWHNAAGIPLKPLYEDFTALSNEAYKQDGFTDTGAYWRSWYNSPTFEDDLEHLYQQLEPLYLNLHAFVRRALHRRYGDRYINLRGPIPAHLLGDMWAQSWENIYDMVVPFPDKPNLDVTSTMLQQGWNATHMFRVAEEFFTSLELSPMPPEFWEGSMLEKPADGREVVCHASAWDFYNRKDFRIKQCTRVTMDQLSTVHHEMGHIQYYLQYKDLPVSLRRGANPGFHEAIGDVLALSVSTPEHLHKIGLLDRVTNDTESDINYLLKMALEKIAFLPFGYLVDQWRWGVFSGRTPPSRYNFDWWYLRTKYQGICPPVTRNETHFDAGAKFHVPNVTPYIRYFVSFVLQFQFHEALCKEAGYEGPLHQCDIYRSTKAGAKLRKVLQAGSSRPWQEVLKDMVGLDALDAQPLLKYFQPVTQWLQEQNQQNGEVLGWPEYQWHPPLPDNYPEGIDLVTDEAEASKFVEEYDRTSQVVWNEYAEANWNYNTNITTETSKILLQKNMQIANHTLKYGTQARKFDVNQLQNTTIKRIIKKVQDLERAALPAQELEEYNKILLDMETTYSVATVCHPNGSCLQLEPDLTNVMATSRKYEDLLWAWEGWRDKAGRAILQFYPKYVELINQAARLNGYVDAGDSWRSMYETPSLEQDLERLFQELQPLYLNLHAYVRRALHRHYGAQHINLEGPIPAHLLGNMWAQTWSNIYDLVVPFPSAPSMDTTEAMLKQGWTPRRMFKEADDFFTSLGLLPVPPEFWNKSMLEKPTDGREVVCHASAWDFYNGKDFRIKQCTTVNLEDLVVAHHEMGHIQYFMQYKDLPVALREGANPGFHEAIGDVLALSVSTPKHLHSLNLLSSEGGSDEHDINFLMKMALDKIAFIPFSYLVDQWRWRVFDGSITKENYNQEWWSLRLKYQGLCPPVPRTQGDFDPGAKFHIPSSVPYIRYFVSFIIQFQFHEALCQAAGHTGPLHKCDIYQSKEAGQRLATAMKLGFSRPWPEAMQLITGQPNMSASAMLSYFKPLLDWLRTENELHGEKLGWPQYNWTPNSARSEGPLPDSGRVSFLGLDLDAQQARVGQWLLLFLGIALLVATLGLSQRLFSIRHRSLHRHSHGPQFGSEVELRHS
Stromelysin-1, sequence (P08254 whole entry): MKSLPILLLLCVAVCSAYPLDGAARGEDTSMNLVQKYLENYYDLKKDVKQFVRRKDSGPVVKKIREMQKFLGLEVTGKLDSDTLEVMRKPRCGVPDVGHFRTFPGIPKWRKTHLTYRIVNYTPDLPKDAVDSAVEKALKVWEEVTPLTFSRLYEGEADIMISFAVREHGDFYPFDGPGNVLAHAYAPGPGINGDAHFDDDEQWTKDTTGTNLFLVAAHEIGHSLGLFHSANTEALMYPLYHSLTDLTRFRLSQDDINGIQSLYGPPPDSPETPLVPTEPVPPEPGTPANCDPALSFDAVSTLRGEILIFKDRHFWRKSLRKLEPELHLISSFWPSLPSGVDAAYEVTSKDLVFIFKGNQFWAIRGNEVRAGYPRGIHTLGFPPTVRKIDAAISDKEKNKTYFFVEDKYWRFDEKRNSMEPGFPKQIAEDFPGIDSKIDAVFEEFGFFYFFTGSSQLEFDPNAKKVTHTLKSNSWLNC

| SMILES | IC50 (Matrilysin) | IC50 (Neprilysin) | IC50 (Stromelysin-1) | IC50 [1] | IC50 (Interstitial collagenase) | IC50 [2] | Cmax [3] | IC50 [4] | IC50 [5] | IC50 [6] |
| --- | --- | --- | --- | --- | --- | --- | --- | --- | --- | --- |
| Cc1ccc(C#Cc2ccc(S(=O)(=O)N[C@H](Cc3c[nH]c4ccccc34)C(=O)O)s2)cc1 [S-3304] | > 1 µM | > 1 µM | > 1 µM | > 1 µM | > 1 µM | > 1 µM | 204 µM | 0.023 µM | – | – |
| CSc1ccc(-c2ccc(S(=O)(=O)N[C@@H](C(=O)O)C(C)C)cc2)cc1 | > 1 µM | > 1 µM | > 1 µM | > 1 µM | > 1 µM | > 1 µM | 189 µM | 0.04 µM | 0.023 µM | – |
| Cc1ccc(-c2ccc(S(=O)(=O)N[C@H](Cc3c[nH]c4ccccc34)C(=O)O)s2)cc1 | > 1 µM | > 1 µM | > 1 µM | – | > 1 µM | > 1 µM | 252 µM | 0.061 µM | 0.01 µM | > 1 µM |
| O=C(Nc1ccc(S(=O)(=O)N[C@H](Cc2c[nH]c3ccccc23)C(=O)O)cc1)c1ccc(Br)cc1 | > 1 µM | > 1 µM | > 1 µM | > 1 µM | > 1 µM | > 1 µM | 0.2 µM | – | 0.0026 µM | – |
| O=C(O)[C@@H](Cc1c[nH]c2ccccc12)NS(=O)(=O)c1ccc(-c2nnn(-c3ccccc3)n2)cc1 | > 1 µM | > 1 µM | > 1 µM | – | > 1 µM | > 1 µM | – | 0.032 µM | 0.019 µM | > 1 µM |
| CSc1ccc(-n2nnc(-c3ccc(S(=O)(=O)N[C@@H](C(=O)O)C(C)C)cc3)n2)cc1 | > 1 µM | > 1 µM | > 1 µM | > 1 µM | > 1 µM | > 1 µM | 47.7 µM | – | 0.013 µM | – |
